Activity calls are given as the source filed them. The rule behind the calls is not given here.
Experiments:
[1] = target: T1, [Pyruvate dehydrogenase (acetyl-transferring)] kinase isozyme 1, mitochondrial (Homo sapiens, UniProt Q15118); assay: Inhibition of PDK1 in human MCF7 cells assessed as increase in ratio of oxygen consumption rate to extracellular acidification rate at 20 uM after 12 hrs; assay type: cell-based
In short: (§1)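 MCF-7 cells at 2.7×10⁴ cells/well in XF24 plates, attached, then grown 24 h at 37 °C in 5% CO2. Treated 12 h at 5, 10 or 20 µM, rinsed into glycolysis stress-test medium and held 1 h at 37 °C without CO2. OCR, ECAR and PPR then measured on a Seahorse XFe24 analyser. Significance P < 0.05 versus untreated control.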

[2] = target: T1, [Pyruvate dehydrogenase (acetyl-transferring)] kinase isozyme 1, mitochondrial; assay: Inhibition of PDK1 in human MCF7 cells assessed as increase in oxygen consumption rate at 5 to 20 uM after 12 hrs; assay type: cell-based; in short: as §1
[3] = target: T1, [Pyruvate dehydrogenase (acetyl-transferring)] kinase isozyme 1, mitochondrial; assay: Inhibition of PDK1 in human MCF7 cells assessed as increase in oxygen consumption rate at 40 uM after 12 hrs; assay type: cell-based
[4] = target: T1, [Pyruvate dehydrogenase (acetyl-transferring)] kinase isozyme 1, mitochondrial; assay: Inhibition of PDK1 in human MCF7 cells assessed as decrease in extracellular acidification rate after 12 hrs; assay type: cell-based; in short: as §1
[5] = target: T1, [Pyruvate dehydrogenase (acetyl-transferring)] kinase isozyme 1, mitochondrial; assay: Inhibition of PDK1 in human MCF7 cells assessed as decrease in proton production rate after 12 hrs; assay type: cell-based; in short: as §1
[6] = target: T1, [Pyruvate dehydrogenase (acetyl-transferring)] kinase isozyme 1, mitochondrial; assay: Inhibition of PDK1 in human MCF7 cells assessed as decrease in lactate production at 5 to 20 uM after 12 hrs; assay type: cell-based
[7] = tested on: MCF7; assay: Reversal of hyperpolarized mitochondrial membrane potential in human MCF7 cells assessed as cells with vital and intact mitochondrial membranes at 20 uM after 12 hrs by JC1 staining-based flow cytometric analysis; assay type: functional
In short: (§2)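 MCF-7 cells treated 12 h (5, 10 or 20 µM), then stained with JC-1. Depolarization read as the ratio of green J-monomer to red J-aggregate fluorescence.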

[8] = tested on: MCF7; assay: Reversal of hyperpolarized mitochondrial membrane potential in human MCF7 cells assessed as J-monomer/J-aggregate ratio at 20 uM after 12 hrs by JC1 staining-based flow cytometric analysis; assay type: functional; in short: as §2
[9] = tested on: MCF7; assay: Reversal of hyperpolarized mitochondrial membrane potential in human MCF7 cells after 12 hrs by JC1 staining-based flow cytometric analysis; assay type: functional, cell-based
[10] = tested on: MCF7; assay: Induction of mitochondrial membrane potential depolarization in human MCF7 cells at 40 uM after 12 hrs by TMRM staining-based assay; assay type: functional, cell-based
[11] = tested on: MCF7; assay: Reversal of hyperpolarized mitochondrial membrane potential in human MCF7 cells assessed as cells with vital and intact mitochondrial membranes at 5 uM after 12 hrs by JC1 staining-based flow cytometric analysis; assay type: functional; in short: as §2
[12] = tested on: MCF7; assay: Reversal of hyperpolarized mitochondrial membrane potential in human MCF7 cells assessed as cells with vital and intact mitochondrial membranes at 10 uM after 12 hrs by JC1 staining-based flow cytometric analysis; assay type: functional; in short: as §2
[13] = tested on: A549; assay: Cytotoxicity against human A549 cells assessed as growth inhibition after 72 hrs by MTT assay; assay type: functional, cell-based; conditions: A549, 72 h
[14] = tested on: MCF7; assay: Cytotoxicity against human MCF7 cells assessed as growth inhibition after 72 hrs by MTT assay; assay type: functional, cell-based; conditions: MCF7, 72 h
[15] = Cytotoxicity against human MCF10A cells assessed as growth inhibition at 10 uM after 72 hrs by MTT assay relative to control; assay type: cell-based, MCF-10A; conditions: read-out: GI
[16] = Cytotoxicity against human MCF10A cells assessed as growth inhibition at 20 uM after 72 hrs by MTT assay relative to control; assay type: cell-based, MCF-10A; conditions: read-out: GI
[17] = tested on: A549; assay: Cytotoxicity against human A549 cells assessed as growth inhibition at 40 uM after 72 hrs by MTT assay relative to control; assay type: functional, cell-based
[18] = tested on: MCF7; assay: Cytotoxicity against human MCF7 cells assessed as growth inhibition at 40 uM after 72 hrs by MTT assay relative to control; assay type: functional, cell-based
[19] = tested on: MCF7; assay: Induction of apoptosis in human MCF7 assessed as early apoptotic cells at 20 uM after 10 hrs by FITC-annexin V/propidium iodide staining-based flow cytometric analysis (reference value: 2.38%); assay type: functional
[20] = tested on: MCF7; assay: Induction of apoptosis in human MCF7 assessed as late apoptotic cells at 20 uM after 10 hrs by FITC-annexin V/propidium iodide staining-based flow cytometric analysis (reference value: 1.95%); assay type: functional
[21] = tested on: MCF7; assay: Induction of apoptosis in human MCF7 assessed as necrotic cells at 20 uM after 10 hrs by FITC-annexin V/propidium iodide staining-based flow cytometric analysis (reference value: 1.86%); assay type: functional
[22] = tested on: MCF7; assay: Induction of apoptosis in human MCF7 assessed as viable cells at 20 uM after 10 hrs by FITC-annexin V/propidium iodide staining-based flow cytometric analysis (reference value: 93.8%); assay type: functional; conditions: MCF7, 10 h, read-out: Activity
[23] = tested on: MCF7; assay: Induction of apoptosis in human MCF7 assessed as early apoptotic cells at 20 uM after 5 hrs by FITC-annexin V/propidium iodide staining-based flow cytometric analysis (reference value: 2.38%); assay type: functional
[24] = tested on: MCF7; assay: Induction of apoptosis in human MCF7 assessed as late apoptotic cells at 20 uM after 5 hrs by FITC-annexin V/propidium iodide staining-based flow cytometric analysis (reference value: 1.95%); assay type: functional
[25] = tested on: MCF7; assay: Induction of apoptosis in human MCF7 assessed as necrotic cells at 20 uM after 5 hrs by FITC-annexin V/propidium iodide staining-based flow cytometric analysis (reference value: 1.86%); assay type: functional
[26] = tested on: MCF7; assay: Induction of apoptosis in human MCF7 assessed as viable cells at 20 uM after 5 hrs by FITC-annexin V/propidium iodide staining-based flow cytometric analysis (reference value: 93.8%); assay type: functional; conditions: MCF7, 5 h, read-out: Activity
[27] = tested on: MCF7; assay: Induction of apoptosis in human MCF7 assessed as early apoptotic cells at 20 uM after 15 hrs by FITC-annexin V/propidium iodide staining-based flow cytometric analysis (reference value: 2.38%); assay type: functional
[28] = tested on: MCF7; assay: Induction of apoptosis in human MCF7 assessed as late apoptotic cells at 20 uM after 15 hrs by FITC-annexin V/propidium iodide staining-based flow cytometric analysis (reference value: 1.95%); assay type: functional
[29] = tested on: MCF7; assay: Induction of apoptosis in human MCF7 assessed as necrotic cells at 20 uM after 15 hrs by FITC-annexin V/propidium iodide staining-based flow cytometric analysis (reference value: 1.86%); assay type: functional
[30] = tested on: MCF7; assay: Induction of apoptosis in human MCF7 assessed as viable cells at 20 uM after 15 hrs by FITC-annexin V/propidium iodide staining-based flow cytometric analysis (reference value: 93.8%); assay type: functional; conditions: MCF7, 15 h, read-out: Activity
[31] = tested on: MCF7; assay: Induction of apoptosis in human MCF7 assessed as viable cells at 20 uM by FITC-annexin V/propidium iodide staining-based flow cytometric analysis; assay type: functional, cell-based; conditions: TDE = time-dependent effect
[32] = target: T1, [Pyruvate dehydrogenase (acetyl-transferring)] kinase isozyme 1, mitochondrial; assay: Binding affinity to recombinant N-terminal 6xHis-SUMO-tagged human PDK1 (29 to 436 residues) expressed in Escherichia coli BL-21 by isothermal titration calorimetric method
In short: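 Ligand titrated into PDK1 (10 or 20 µM) by ITC at 25 °C, 2.5 µL injections into a 300 µL cell. Protein is His-SUMO-tagged, co-expressed with GroEL/GroES in E. coli BL-21, purified by Ni-IMAC and gel filtration.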

[33] = tested on: A549; assay: Cytotoxicity against human A549 cells assessed as growth inhibition at 20 uM after 72 hrs by IncuCyte Zoom live cells imaging method; assay type: functional, cell-based
[34] = tested on: MCF7; assay: Cytotoxicity against human MCF7 cells assessed as growth inhibition at 20 uM after 72 hrs by IncuCyte Zoom live cells imaging method; assay type: functional, cell-based
[35] = target: T1, [Pyruvate dehydrogenase (acetyl-transferring)] kinase isozyme 1, mitochondrial; assay: Inhibition of recombinant N-terminal 6xHis-SUMO-tagged human PDK1 (29 to 436 residues) expressed in Escherichia coli BL-21 assessed as phosphorylation of RYHGHSMSDP at 50 uM after 30 mins by Kinase-Glo luminescent assay
[36] = species on record: Sus scrofa; assay: Activation of pig heart PDC assessed as production of NADH at 50 uM in presence of ATP
In short: (§3)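 Pig heart PDC (80 µg/ml, carrying intrinsic PDK activity) preincubated 40 min at 37 °C in Mops pH 7.20 buffer with NaF, acetyl-CoA, NADH and DTT. Kinase step 3 min at 37 °C with 55 µM ADP and 100 µM ATP, or no ATP. Stopped with ADP/pyruvate. Residual PDC activity then read as NADH formation at 340 nm, 37 °C, in Tris pH 7.8 with TPP, NAD+, pyruvate and CoA.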

[37] = species on record: Sus scrofa; assay: Activation of pig heart PDC assessed as production of NADH at 50 uM in absence of ATP; in short: as §3
[38] = target: T1, [Pyruvate dehydrogenase (acetyl-transferring)] kinase isozyme 1, mitochondrial; assay: Inhibition of recombinant N-terminal 6xHis-SUMO-tagged human PDK1 (29 to 436 residues) expressed in Escherichia coli BL-21 assessed as activation of PDC at 50 uM
[39] = target: T1, [Pyruvate dehydrogenase (acetyl-transferring)] kinase isozyme 1, mitochondrial; assay: Inhibition of recombinant N-terminal 6xHis-SUMO-tagged human PDK1 (29 to 436 residues) expressed in Escherichia coli BL-21 assessed as suppression of PDC phosphorylation at S293 at 50 uM after 30 mins by Western blot method

T1 sequence (Q15118 whole entry): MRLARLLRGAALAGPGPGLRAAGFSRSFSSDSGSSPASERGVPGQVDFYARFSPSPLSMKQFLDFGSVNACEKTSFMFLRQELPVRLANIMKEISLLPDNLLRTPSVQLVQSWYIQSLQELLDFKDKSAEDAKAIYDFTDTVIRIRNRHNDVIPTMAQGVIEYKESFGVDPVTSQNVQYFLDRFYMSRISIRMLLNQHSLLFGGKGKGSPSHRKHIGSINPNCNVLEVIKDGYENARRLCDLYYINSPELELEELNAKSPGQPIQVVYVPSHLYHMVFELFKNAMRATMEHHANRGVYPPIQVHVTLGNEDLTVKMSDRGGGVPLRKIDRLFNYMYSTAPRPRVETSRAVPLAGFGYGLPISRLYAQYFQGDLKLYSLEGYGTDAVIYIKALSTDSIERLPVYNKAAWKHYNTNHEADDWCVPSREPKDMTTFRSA

inhibition [1]: Active | inhibition [2]: Dose-dependent effect | inhibition [3]: inactive | inhibition [4]: Dose-dependent effect | inhibition [5]: Dose-dependent effect | inhibition [6]: Active | Kd [32]: 40.8 µM | inhibition [35]: Active | Activity [36]: inactive | Activity [37]: Active | inhibition [38]: Active | inhibition [39]: Active
Structure (SMILES): O=C(Nc1ccc(Cl)c(C(F)(F)F)c1)C(Cl)Cl
Activity [7]: 46.8% | Ratio [8]: 1.69 | Activity [9]: Dose-dependent effect | Activity [10]: Active | Activity [11]: 79.7% | Activity [12]: 65% | IC50 [13]: 7.46 µM | IC50 [14]: 3.12 µM | inhibition at 72 h, 10 µM [15]: 3.51% | inhibition at 72 h, 20 µM [16]: 10.3% | growth inhibition (GI) [17]: Active | growth inhibition (GI) [18]: Active | Activity [19]: 2.88% | Activity [20]: 11.8% | Activity [21]: 3.47% | viability at 20 µM [22]: 81.9% | Activity [23]: 1.98% | Activity [24]: 10.2% | Activity [25]: 5.41% | viability at 20 µM [26]: 82.4% | Activity [27]: 2.65% | Activity [28]: 14.2% | Activity [29]: 4.96% | viability at 20 µM [30]: 78.2% | Activity [31]: tde | growth inhibition (GI) [33]: Active | growth inhibition (GI) [34]: Active
